We go through 19 compounds from ChEMBL document CHEMBL1122229, “alpha-adrenoreceptor reagents. 1. Synthesis of some 1,4-benzodioxans as selective presynaptic alpha 2-adrenoreceptor antagonists and potential antidepressants” (J Med Chem, 1983).

Active and inactive are the calls of the source. The calls are words filed in the database; no cut-off is given here.

The target in assay [1] is T1, Adrenergic receptor alpha-1 (Rattus norvegicus) (UniProt P15823+P23944+P43140). The assay can be described thus: In vitro postsynaptic agonist potency at alpha-1 adrenergic receptor in rat anococcygeus muscle relative to phenylephrine; IA means inactive. It is filed as functional, tissue-based. The method in brief:
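Rat anococcygeus muscle (male Sprague–Dawley rats, 200–250 g) suspended at 0.5 g initial tension in a 50-mL organ bath. […] Standard dose-response curves were run before and after the analogue's curve.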

For assay [2], the system named is Alpha-2 adrenergic receptor (Rattus norvegicus). Put plainly: In vitro presynaptic antagonist potency at alpha-2 adrenergic receptor in rat or mouse vas deferens; IA means compound is inactive.
Assay [3] has as its target T2, Adrenergic receptor alpha-2 (Rattus norvegicus) (UniProt P22086+P19328+P22909). Put plainly: In vitro presynaptic agonist potency at alpha-2 adrenergic receptor in rat or mouse vas deferens relative to clonidine; IA means inactive. In kind it is functional, tissue-based. A digest of the protocol: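 Field-stimulated rat or mouse vas deferens (Krebs, 30 °C, 95% O2/5% CO2, 3-ms pulses at 0.1 Hz) with isometric twitch recording. […] Standard dose-response curves were run before and after the analogue's curve.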

Assay [4] concerns the target T1, Adrenergic receptor alpha-1 (Rattus norvegicus). Put plainly: In vitro postsynaptic antagonist potency at alpha-1 adrenergic receptor in rat anococcygeus relative to compound 5 (RX781094); IA means compound is inactive. It is filed as functional.
In assay [5] the test system is Alpha-2 adrenergic receptor (Rattus norvegicus). Put plainly: In vitro presynaptic agonist potency at Alpha-2 adrenergic receptor in rat or mouse vas deferens relative to clonidine; IA means inactive.
Assay [6] is described as follows: In vitro antagonism at Alpha-2 adrenergic receptor in rat or mouse vas deferens relative to RX781094. In kind it is functional. The method in brief:
(§1)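 Prostatic half of vas deferens from male Sprague–Dawley rats (200–250 g; Krebs, 30 °C, 95% O2/5% CO2, 0.1 Hz, 3-ms, 40 V) or from mice (magnesium-free Krebs, 100–140 V). Tension 0.5 g; isometric twitch recording. […] The concentration giving 50% reversal of the inhibition was compared with standard 5 in the same tissue.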

In assay [7] the target is T1, Adrenergic receptor alpha-1 (Rattus norvegicus). Put plainly: Ratio of presynaptic antagonist potency to postsynaptic antagonist potency. It is filed as functional.
The target is the same in assay [8]. The assay can be described thus: In vitro postsynaptic antagonist potency at alpha-1 adrenergic receptor in rat anococcygeus relative to compound 5 (RX781094). It is filed as functional.
Assay [9] shares this target. Put plainly: In vitro postsynaptic agonist potency at alpha-1 adrenergic receptor in rat anococcygeus muscle relative to phenylephrine. It is filed as functional, tissue-based.
The target of assay [10] is T3, Adenosine receptor A2b (Rattus norvegicus) (UniProt P29276).
T3 sequence (whole entry): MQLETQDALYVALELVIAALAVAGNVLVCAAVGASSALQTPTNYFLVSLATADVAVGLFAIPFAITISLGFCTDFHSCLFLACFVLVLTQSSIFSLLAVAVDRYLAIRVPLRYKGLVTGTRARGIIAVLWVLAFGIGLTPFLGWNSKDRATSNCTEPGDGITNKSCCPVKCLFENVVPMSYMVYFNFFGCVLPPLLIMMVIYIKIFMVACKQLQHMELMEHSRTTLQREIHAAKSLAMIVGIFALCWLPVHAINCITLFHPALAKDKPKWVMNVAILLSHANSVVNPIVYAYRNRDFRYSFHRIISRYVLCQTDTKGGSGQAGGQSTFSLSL
Put plainly: In vitro presynaptic antagonist potency at alpha-2 adrenergic receptor in rat or mouse vas deferens; IA means inactive. It is filed as functional. The method in brief: as §1

The target of assay [11] is T2, Adrenergic receptor alpha-2 (Rattus norvegicus). The assay can be described thus: In vitro presynaptic agonist potency at alpha-2 adrenergic receptor in rat or mouse vas deferens relative to clonidine. In kind it is functional, tissue-based. The method in brief: (§2)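 Field-stimulated rat or mouse vas deferens under 0.5 g tension, at 0.1 Hz with 3-ms pulses, 30 °C, gassed with 95% O2/5% CO2. Contractions were recorded isometrically. Standard dose-response curves were run before and after each analogue curve. Potency was expressed relative to the standard in the same experiment.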

Assay [12] concerns Alpha-1 adrenergic receptor (Rattus norvegicus). Put plainly: In vitro postsynaptic agonist potency at alpha-1 adrenergic receptor in rat anococcygeus.
Assay [13] concerns the target T1, Adrenergic receptor alpha-1 (Rattus norvegicus). The assay can be described thus: In vitro postsynaptic antagonist potency at alpha-1 adrenergic receptor in rat anococcygeus. In kind it is functional.
Assay [14] addresses T3, Adenosine receptor A2b (Rattus norvegicus). Put plainly: In vitro presynaptic agonist potency at Alpha-2 adrenergic receptor in rat or mouse vas deferens relative to clonidine; IA means inactive. In kind it is functional, tissue-based. The method in brief: as §2
The test system of assay [15] is Alpha-2 adrenergic receptor (Rattus norvegicus). Put plainly: In vitro presynaptic agonist potency at alpha-2 adrenergic receptor in rat or mouse vas deferens relative to clonidine; IA means inactive.
The test system is the same in assay [16]. Put plainly: In vitro presynaptic agonist potency at alpha-2 adrenergic receptor in rat or mouse vas deferens relative to clonidine; Inactive.
Assay [17] deals with Adrenergic receptor alpha-2 (Homo sapiens) (UniProt P08913+P18825+P18089). The assay can be described thus: In vitro presynaptic antagonist potency at Alpha-2 adrenergic receptor in rat or mouse vas deferens relative to compound 5 (RX781094). It is filed as functional, tissue-based. A digest of the protocol:
as §1

Assay [18] deals with T1, Adrenergic receptor alpha-1 (Rattus norvegicus). Put plainly: In vitro postsynaptic antagonist potency at alpha-1 adrenergic receptor in rat anococcygeus relative to compound 5 (RX781094); AG means compound is agonist. In kind it is functional. The conditions noted are these: filed as agonist.
For assay [19] the target is unchanged. The assay can be described thus: In vitro postsynaptic antagonist potency at alpha-1 adrenergic receptor in rat anococcygeus. Taken as standard. It is filed as functional.
Assay [20] deals with T3, Adenosine receptor A2b (Rattus norvegicus). Put plainly: In vitro presynaptic agonist potency at Alpha-2 adrenergic receptor in rat or mouse vas deferens relative to clonidine. In kind it is functional, tissue-based. A digest of the protocol: as §2

T1 sequence (P15823 whole entry, looked up): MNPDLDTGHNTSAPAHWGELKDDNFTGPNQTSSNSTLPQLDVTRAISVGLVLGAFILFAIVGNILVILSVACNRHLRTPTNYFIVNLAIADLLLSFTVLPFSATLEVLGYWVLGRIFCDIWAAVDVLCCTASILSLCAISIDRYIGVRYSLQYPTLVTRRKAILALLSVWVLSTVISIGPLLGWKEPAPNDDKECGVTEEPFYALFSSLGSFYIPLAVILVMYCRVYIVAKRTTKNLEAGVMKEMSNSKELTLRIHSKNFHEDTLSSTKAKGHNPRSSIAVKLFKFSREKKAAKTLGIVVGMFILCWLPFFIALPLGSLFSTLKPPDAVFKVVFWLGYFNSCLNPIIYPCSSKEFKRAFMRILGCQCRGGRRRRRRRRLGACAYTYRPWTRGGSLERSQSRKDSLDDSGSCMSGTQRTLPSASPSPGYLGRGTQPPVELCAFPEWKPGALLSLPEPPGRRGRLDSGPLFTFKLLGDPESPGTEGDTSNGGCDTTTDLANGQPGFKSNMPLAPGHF
T1 sequence (P23944 whole entry, looked up): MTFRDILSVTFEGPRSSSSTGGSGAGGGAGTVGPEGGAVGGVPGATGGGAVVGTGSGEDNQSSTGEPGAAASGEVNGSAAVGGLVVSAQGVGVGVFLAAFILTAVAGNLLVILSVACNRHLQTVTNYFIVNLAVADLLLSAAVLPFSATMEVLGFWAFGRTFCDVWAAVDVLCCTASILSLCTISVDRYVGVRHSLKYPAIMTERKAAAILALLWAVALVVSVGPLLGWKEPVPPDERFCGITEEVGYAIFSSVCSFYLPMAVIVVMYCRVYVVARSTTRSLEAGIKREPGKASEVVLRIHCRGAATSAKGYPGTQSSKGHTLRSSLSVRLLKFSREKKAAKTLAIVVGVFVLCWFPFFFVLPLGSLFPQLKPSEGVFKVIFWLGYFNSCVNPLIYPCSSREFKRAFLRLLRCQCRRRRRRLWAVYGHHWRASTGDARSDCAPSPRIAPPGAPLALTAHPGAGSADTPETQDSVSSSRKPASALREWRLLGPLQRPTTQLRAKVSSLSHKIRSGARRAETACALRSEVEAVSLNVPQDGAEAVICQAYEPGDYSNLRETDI
T1 sequence (P43140 whole entry, looked up): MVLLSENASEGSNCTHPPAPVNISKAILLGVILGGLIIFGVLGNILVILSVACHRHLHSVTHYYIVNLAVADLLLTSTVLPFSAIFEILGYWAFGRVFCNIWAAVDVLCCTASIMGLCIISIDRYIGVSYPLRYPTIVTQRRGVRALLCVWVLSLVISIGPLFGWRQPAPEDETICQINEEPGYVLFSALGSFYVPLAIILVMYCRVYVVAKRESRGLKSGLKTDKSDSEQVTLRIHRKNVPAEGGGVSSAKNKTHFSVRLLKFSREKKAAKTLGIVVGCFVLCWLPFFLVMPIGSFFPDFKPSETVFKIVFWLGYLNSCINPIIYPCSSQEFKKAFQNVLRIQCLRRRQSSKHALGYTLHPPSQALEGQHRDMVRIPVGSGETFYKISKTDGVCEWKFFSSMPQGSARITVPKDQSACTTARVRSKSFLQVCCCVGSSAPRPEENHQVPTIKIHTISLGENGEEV
T2 sequence (P19328 whole entry, looked up): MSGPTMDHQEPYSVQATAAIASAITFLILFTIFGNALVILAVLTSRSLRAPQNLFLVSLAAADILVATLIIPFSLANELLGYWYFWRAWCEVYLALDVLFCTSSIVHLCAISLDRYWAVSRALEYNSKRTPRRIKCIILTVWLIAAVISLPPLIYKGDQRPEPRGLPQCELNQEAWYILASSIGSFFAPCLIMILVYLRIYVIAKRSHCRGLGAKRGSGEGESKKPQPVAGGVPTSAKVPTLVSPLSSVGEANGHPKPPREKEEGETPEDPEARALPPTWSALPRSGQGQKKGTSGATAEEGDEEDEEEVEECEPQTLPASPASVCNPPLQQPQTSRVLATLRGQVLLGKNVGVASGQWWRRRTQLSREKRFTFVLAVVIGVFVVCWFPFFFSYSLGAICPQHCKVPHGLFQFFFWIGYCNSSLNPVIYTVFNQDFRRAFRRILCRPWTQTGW
T2 sequence (P22086 whole entry, looked up): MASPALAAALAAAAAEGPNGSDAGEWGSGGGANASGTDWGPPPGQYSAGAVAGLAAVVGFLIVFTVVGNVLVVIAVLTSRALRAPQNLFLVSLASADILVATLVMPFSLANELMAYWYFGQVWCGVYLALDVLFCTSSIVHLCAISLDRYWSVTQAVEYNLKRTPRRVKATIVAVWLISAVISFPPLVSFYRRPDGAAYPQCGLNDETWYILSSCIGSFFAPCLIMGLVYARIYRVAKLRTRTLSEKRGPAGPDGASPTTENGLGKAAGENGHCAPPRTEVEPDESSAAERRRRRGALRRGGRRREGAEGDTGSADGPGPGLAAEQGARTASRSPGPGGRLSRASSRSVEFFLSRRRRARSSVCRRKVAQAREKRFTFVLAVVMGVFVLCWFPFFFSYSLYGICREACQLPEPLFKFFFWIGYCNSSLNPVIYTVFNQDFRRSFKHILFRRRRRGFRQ
T2 sequence (P22909 whole entry, looked up): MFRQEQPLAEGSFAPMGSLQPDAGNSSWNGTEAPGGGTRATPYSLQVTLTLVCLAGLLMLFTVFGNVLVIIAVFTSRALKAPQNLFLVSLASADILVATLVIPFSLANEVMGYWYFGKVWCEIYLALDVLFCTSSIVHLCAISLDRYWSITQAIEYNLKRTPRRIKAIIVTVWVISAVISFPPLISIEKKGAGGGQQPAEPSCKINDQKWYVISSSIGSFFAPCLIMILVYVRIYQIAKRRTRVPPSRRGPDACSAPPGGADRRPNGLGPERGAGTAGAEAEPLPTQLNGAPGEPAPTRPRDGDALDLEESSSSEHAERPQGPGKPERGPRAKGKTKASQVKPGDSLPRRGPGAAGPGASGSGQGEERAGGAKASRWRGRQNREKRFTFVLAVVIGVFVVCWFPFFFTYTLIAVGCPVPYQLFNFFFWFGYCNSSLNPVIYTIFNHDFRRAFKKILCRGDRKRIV

On to `c1ccc2c(c1)OCC(C1=NCCS1)O2` (stereo not given), for which the Agonist potency result in [1] and in assay [3] was “inactive” in each case. For the same compound, the Antagonist potency entry in [2] and in [4] was “inactive” each time.

For the compound `Brc1cc2c(cc1Br)OC(C1=NCCN1)CO2` (stereo not given), the Agonist potency result in assay [5] was “inactive”. Also, the figures for the Antagonist potency in [6] and in assay [8] were 0.001 and 0.1, respectively. For the same compound, the Selectivity in assay [7] came out at 0.01. The compound further showed an Agonist potency in assay [9] of 0.02.

As for `c1ccc2c(c1)OCC(c1nn[nH]n1)O2` (stereo not given), the Agonist potency result in assay [1] and in assay [3] was “inactive” throughout. Also, the Antagonist potency result in [2] and in [4] was “inactive” each time.

For the compound `Oc1cc2c(cc1O)OC(C1=NCCN1)CO2` (stereo not given), the Antagonist potency result in assay [10] is “inactive”. Further, the Agonist potency in assay [11] was found to be 0.0006; in [12], 0.018. This compound also had an Antagonist potency in assay [13] above 6.

As to `CC(C)c1cccc2c1OCC(C1=NCCN1)O2` (stereo not given), the Antagonist potency result in assay [14] was “inactive”. Further, the Agonist potency in assay [11] turned out to be 0.1; in [9], 0.5. The Antagonist potency in assay [8] was determined as 1.

As to `COc1ccccc1OCC1=NCCN1`, the Antagonist potency result in [15] and in assay [4] was “inactive” throughout. The Agonist potency in assay [11] was determined as 0.001; in [9], 10.

With `N/C(=N\CC(=O)O)C1COc2ccccc2O1` (stereo not given), the Agonist potency entry in assay [5] and in [1] was “inactive” each time. Moreover, the Antagonist potency in [6] is below 0.0003; in assay [8], below 0.023.

`COc1cc2c(cc1OC)OC(C1=NCCN1)CO2` (stereo not given): the Agonist potency entry in [1] and in [16] was “inactive” each time. In assay [7], the Selectivity was 0.3. Further, the values for the Antagonist potency in [8] and in assay [17] were 0.05 and 0.015, respectively.

Take `NC(=NO)C1COc2ccccc2O1` (stereo not given): the Agonist potency result in assay [3] was “inactive”. The compound further had an Antagonist potency in assay [13] of 0.01.

Take `N=C(NN1CCOCC1)C1COc2ccccc2O1` (stereo not given): the Agonist potency entry in assay [1] and in assay [3] was “inactive” throughout. The Antagonist potency entry in [2] and in [4] was “inactive” throughout.

`Oc1ccc2c(c1)OCC(C1=NCCN1)O2` (stereo not given): the results for the Antagonist potency entry in assay [18] and in assay [6] were “Agonist” and 0.017, respectively. Moreover, the Agonist potency in assay [11] was 0.015; in [9] it was 0.55.

For `COCC/N=C(\N)C1COc2ccccc2O1` (stereo not given), the Agonist potency result in assay [1] and in [3] was “inactive” each time. Moreover, the Antagonist potency entry in [2] is “inactive”. The same compound showed an Antagonist potency in assay [8] of 0.1.

`Nc1noc(C2COc3ccccc3O2)n1` (stereo not given): the Antagonist potency result in assay [15] and in assay [4] was “inactive” throughout. Moreover, the Agonist potency result in assay [1] was “inactive”. Further, the Agonist potency in assay [11] was 0.0001.

As to `c1ccc2c(c1)OCC(C1=NCCN1)O2` (stereo not given), the Agonist potency entry in assay [1] and in [3] was “inactive” in each case. The compound also displayed an Antagonist potency in assay [19] of 1.

As for `Cc1cccc2c1OCC(C1=NCCN1)O2` (stereo not given), the values for the Antagonist potency entry in assay [18] and in assay [6] were “Agonist” and 0.13, respectively. Besides, the Agonist potency turned out to be 0.1 in assay [20] and 1 in [9].

For `Oc1ccc2c(c1)OC(C1=NCCN1)CO2` (stereo not given), the Antagonist potency entry in assay [18] is “Agonist”; in assay [6], 0.036. Also, the values for the Agonist potency in assay [11] and in assay [9] were 0.15 and 1.1, respectively.

Turning to `Clc1cccc2c1OC(C1=NCCN1)CO2` (stereo not given), the Antagonist potency entry in [18] is “Agonist”; in assay [6], 0.49. For the same compound, the Agonist potency in [11] was 0.67; in [9] it was 0.4.

Regarding `Nc1nc(N)nc(C2COc3ccccc3O2)n1` (stereo not given), the Agonist potency entry in assay [1] and in assay [16] was “inactive” each time. Besides, the Antagonist potency entry in assay [2] and in assay [4] was “inactive” in each case.

Turning to `Oc1cccc2c1OCC(C1=NCCN1)O2` (stereo not given), the Antagonist potency result in assay [18] is “Agonist”; in [6] it was 0.018. Besides, in assay [16], the Agonist potency result was “inactive”. The compound further gave an Agonist potency in assay [9] of 0.017.
